The nature of data set [1]: Cytotoxicity against human MCF10A cells after 72 hrs by MTT assay. As to conditions: MCF-10A. In kind it is ADME, cell-based. In general terms: Tetrazolium dyes change colour on reduction, which living cells bring about.
Data set [2] deals with MCF7. The experiment in a line: Antiproliferative activity against human […] cells assessed as growth recovery treated up to 5 uM for 24 hrs followed by maintained in drug free medium for 72 hrs by MTT assay. Type of data set: functional.
Data set [3] deals with MCF7. The experiment in a line: Cell cycle arrest in human […] cells assessed as accumulation at G2 phase at 7.5 uM by propidium iodide staining by FACS analysis (reference value: 10.96%). In kind it is functional.
For data set [4], the system named is MDA-MB-231. The experiment in a line: Cell cycle arrest in human […] cells assessed as accumulation at G1 phase at 2.5 uM by propidium iodide staining by FACS analysis (reference value: 63.74%). In kind it is functional. For orientation: A flow cytometer gives signals particle by particle.
Data set [5] deals with MDA-MB-231. The experiment in a line: Cell cycle arrest in human […] cells assessed as accumulation at subG1 phase at 2.5 uM by propidium iodide staining by FACS analysis (reference value: 0.3%). In kind it is functional.
In data set [6] the test system is MDA-MB-231. The experiment in a line: Cell cycle arrest in human […] cells assessed as accumulation at S phase at 5 uM by propidium iodide staining by FACS analysis (reference value: 13.72%). In kind it is functional.
The subject of data set [7] is MDA-MB-231. The experiment in a line: Cell cycle arrest in human […] cells assessed as accumulation at G2 phase at 5 uM by propidium iodide staining by FACS analysis (reference value: 22.74%). In kind it is functional.
Data set [8] has as its system MDA-MB-231. The experiment in a line: Cell cycle arrest in human […] cells assessed as accumulation at subG1 phase at 5 uM by propidium iodide staining by FACS analysis (reference value: 0.3%). Type of data set: functional.
Data set [9] relates to MDA-MB-231. The experiment in a line: Cell cycle arrest in human […] cells assessed as accumulation at subG1 phase at 7.5 uM by propidium iodide staining by FACS analysis (reference value: 0.3%). Type of data set: functional.
Data set [10] in a line: in vitro. As to conditions: human, MCF10A cells versus.
Data set [11] has as its target Platelet-derived growth factor receptor alpha (Homo sapiens) (UniProt P16234). The experiment in a line: Inhibition of PDGFRalpha (unknown origin) at 10 uM. The gist of the method: (§1)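 Cell-free kinase profiling was run as a standard 33P-ATP-based in vitro kinase assay.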
For data set [12], the target named is Transforming growth factor beta-1 proprotein (Homo sapiens) (UniProt P01137). The experiment in a line: Inhibition of TGFbeta1 (unknown origin) at 10 uM.
Data set [13] has as its system Mast/stem cell growth factor receptor Kit (Homo sapiens), P10721 [D816V]. The experiment in a line: Inhibition of cKit D816V mutant (unknown origin) at 10 uM. An outline of the steps: as §1
Data set [14] addresses Dual specificity calcium/calmodulin-dependent 3',5'-cyclic nucleotide phosphodiesterase 1A (Homo sapiens) (UniProt P54750). The experiment in a line: Inhibition of PDE1A3 (unknown origin) activity at 1 to 10 uM. The gist of the method: (§2)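 Recombinant PDE isoform activity was read by fluorescence polarization. A binding reagent complexes with the nucleotide monophosphate that the phosphodiesterase generates from cAMP/cGMP, and this raises the polarization of the labelled substrate. Reference standards were PDE1A3 10µM IBMX, PDE2A3 1nM BAY 60-7550, PDE3CAT 1µM cilostazol, PDE4CAT rolipram, PDE5CAT 0.1µM sildenafil, PDE7A […], PDE8A1 10µM BRL-50481, PDE9A1 1µM SB 36216 and PDE11A1 dipyridamole.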

Data set [15] concerns the target Phosphodiesterase 3 (Homo sapiens) (UniProt Q14432+Q13370). The experiment in a line: Inhibition of PDE3 CAT (unknown origin) activity at 1 to 10 uM. Type of data set: protein assay. The gist of the method:
as §2

In data set [16] the target is Dual 3',5'-cyclic-AMP and -GMP phosphodiesterase 11A (Homo sapiens) (UniProt Q9HCR9). The experiment in a line: Inhibition of PDE11A1 (unknown origin) activity at 1 to 10 uM. An outline of the steps:
as §2

Data set [17] relates to MDA-MB-231. The experiment in a line: Induction of apoptosis in human […] cells assessed as caspase 9 activation at 2.5 to 7.5 uM by Caspase-Glo assay. In kind it is functional, cell-based. An outline of the steps:
(§3)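 Caspase-8, -9 and -3 activities measured with Caspase-Glo 8, 9 and 3 kits; mean ± SEM from three independent experiments.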

In data set [18] the target is Induced myeloid leukemia cell differentiation protein Mcl-1 (Homo sapiens) (UniProt Q07820). The experiment in a line: Inhibition of basal level Mcl1 phosphorylation in human MDA-MB-231 cells at 1 uM by ELISA. Type of data set: cell-based. Background: In an ELISA, binding on a coated surface is turned into a signal by an enzyme label.
The subject of data set [19] is MCF7. The experiment in a line: Antiproliferative activity against human […] cells assessed as absence of growth recovery treated > 5 uM for 24 hrs followed by maintained in drug free medium for 72 hrs by MTT assay. Type of data set: functional, cell-based.
Data set [20] has as its system MDA-MB-231. The experiment in a line: Induction of apoptosis in human […] cells assessed as caspase 3 activation at 2.5 to 7.5 uM by Caspase-Glo assay. Type of data set: functional, cell-based. The gist of the method:
as §3

Data set [21] has as its system MDA-MB-231. The experiment in a line: Cytotoxicity against human […] cells assessed as cell viability at 5 uM by MTT assay in presence of z-LEHD-FMK caspase-9 inhibitor. Type of data set: functional, cell-based. The gist of the method:
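Cells seeded 1×10^4/well in DMEM with 10% FBS, adhered overnight, serum-starved 4 h; pre-incubated 2 h with Z-IETD-FMK or Z-LEHD-FMK (10µM each), then 5μM compound for a further 24 h; viability by MTT.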

Data set [22] relates to MCF7. The experiment in a line: Induction of apoptosis in human […] cells assessed as increase in Bax to Bcl2 ratio at 5 uM after 24 hrs by immunoblotting analysis. Type of data set: functional, cell-based. An outline of the steps: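 Immunoblot of Bax and Bcl-2 in cell lysates, loading normalized to actin; mean ± SEM, three independent experiments.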
Data set [23] deals with MDA-MB-231. The experiment in a line: Antiinvasion activity in human MDA-MB-231 cells assessed as inhibition of FBS-induced cell invaded to matrigel coated invasion chamber at 1 uM after 24 hrs by Transwell invasion assay. Type of data set: functional, cell-based.
In data set [24] the test system is MCF7. The experiment in a line: Antitumor activity against human MCF7 cells xenografted in NIH-3 mouse assessed as large area of stroma/deletion of epithelial cells at 16 mg/kg, po for 25 days. Type of data set: functional, organism-based. Details: dose 16 mg/kg.
Data set [25] has as its system MCF7. The experiment in a line: Induction of apoptosis in human MCF7 cells xenografted in NIH-3 mouse assessed as decrease in cyclin D1 in tumor at 16 mg/kg, po for 25 days by qPCR. Type of data set: functional, organism-based. More on the design: dose 16 mg/kg.
Data set [26] concerns MDA-MB-231. The experiment in a line: Inhibition of mammosphere formation in human MDA-MB-231 cells at 5 to 20 uM after 8 days. Type of data set: functional, cell-based. An outline of the steps:
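Single cells were plated in ultralow-attachment plates at 100,000 viable cells/ml for primary culture and 5,000 cells/ml for passages. Spheres formed over 7–10 days in serum-free MEBM containing compound, with salinomycin as comparator. Primary spheres were trypsin-dissociated for serial passage. Sphere number was counted manually and verified by two independent observers blinded to treatment.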

In data set [27] the test system is MCF7. The experiment in a line: Inhibition of IGF1 expression in human MCF7 cells at 5 uM by ELISA. Type of data set: functional, cell-based.
Data set [28] addresses Epidermal growth factor receptor (Homo sapiens) (UniProt P00533). The experiment in a line: Inhibition of EGF-induced EGFR phosphorylation at Tyr1148 in human MCF7 cells at 1 uM by ELISA. In kind it is cell-based.

For orientation: pIC50 means the negative decadic logarithm of the IC50, by convention in mol/L. A high value points to a small IC50.

pIC50: −log10 of the molar value. Calls of active or inactive are those of the source. No cut-off for these calls is given here.

Mast/stem cell growth factor receptor Kit (Homo sapiens), P10721 [D816V], sequence (P10721 whole entry D816V, canonical isoform): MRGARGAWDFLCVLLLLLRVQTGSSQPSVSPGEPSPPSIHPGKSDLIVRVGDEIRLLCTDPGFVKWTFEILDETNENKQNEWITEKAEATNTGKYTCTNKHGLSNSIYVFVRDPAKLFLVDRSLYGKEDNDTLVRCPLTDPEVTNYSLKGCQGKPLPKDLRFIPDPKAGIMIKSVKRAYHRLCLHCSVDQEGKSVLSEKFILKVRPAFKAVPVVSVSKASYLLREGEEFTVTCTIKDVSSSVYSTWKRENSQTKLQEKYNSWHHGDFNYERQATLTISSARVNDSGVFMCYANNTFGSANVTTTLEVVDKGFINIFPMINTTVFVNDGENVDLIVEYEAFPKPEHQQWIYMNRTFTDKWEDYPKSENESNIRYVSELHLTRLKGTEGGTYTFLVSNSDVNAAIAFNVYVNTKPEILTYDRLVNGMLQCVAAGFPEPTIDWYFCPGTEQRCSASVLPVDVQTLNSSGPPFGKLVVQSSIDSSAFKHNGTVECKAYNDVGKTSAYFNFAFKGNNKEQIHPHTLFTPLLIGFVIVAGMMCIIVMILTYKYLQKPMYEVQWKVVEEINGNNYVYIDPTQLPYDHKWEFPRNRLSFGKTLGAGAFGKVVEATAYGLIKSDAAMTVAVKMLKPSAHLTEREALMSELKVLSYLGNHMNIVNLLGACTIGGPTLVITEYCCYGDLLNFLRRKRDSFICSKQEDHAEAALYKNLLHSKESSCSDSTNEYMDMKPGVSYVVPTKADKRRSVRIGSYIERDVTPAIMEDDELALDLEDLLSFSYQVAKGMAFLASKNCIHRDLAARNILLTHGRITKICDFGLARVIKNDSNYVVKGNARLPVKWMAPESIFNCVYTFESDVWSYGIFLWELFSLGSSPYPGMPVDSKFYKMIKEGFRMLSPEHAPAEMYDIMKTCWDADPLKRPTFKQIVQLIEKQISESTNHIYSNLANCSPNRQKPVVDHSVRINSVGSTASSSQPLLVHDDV
Dual 3',5'-cyclic-AMP and -GMP phosphodiesterase 11A (Homo sapiens), sequence (Q9HCR9 whole entry, looked up): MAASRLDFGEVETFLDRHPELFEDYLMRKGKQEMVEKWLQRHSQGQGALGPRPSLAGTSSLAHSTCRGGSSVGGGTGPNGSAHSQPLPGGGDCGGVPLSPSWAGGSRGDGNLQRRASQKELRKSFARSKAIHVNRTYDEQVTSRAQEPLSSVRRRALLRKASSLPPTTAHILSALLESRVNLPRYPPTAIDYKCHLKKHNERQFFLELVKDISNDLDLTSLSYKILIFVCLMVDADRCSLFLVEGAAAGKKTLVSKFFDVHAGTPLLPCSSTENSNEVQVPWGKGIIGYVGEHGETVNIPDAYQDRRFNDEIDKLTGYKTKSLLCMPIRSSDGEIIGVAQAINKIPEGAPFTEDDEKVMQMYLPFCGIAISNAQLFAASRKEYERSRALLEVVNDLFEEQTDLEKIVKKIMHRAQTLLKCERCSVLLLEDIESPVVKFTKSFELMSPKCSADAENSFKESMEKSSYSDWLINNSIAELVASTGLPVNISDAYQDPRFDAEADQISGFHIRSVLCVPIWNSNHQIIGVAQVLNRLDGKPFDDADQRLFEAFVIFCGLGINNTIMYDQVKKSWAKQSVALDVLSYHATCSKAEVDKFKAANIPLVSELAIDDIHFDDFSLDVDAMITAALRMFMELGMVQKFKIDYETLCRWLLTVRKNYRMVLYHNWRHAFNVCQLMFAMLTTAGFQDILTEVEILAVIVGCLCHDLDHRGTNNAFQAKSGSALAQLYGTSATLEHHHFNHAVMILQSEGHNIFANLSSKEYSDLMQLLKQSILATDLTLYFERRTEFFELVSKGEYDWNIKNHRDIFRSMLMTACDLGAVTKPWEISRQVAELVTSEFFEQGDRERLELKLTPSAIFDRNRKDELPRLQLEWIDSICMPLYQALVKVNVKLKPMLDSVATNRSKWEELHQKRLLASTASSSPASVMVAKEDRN
Epidermal growth factor receptor (Homo sapiens), sequence (P00533 whole entry): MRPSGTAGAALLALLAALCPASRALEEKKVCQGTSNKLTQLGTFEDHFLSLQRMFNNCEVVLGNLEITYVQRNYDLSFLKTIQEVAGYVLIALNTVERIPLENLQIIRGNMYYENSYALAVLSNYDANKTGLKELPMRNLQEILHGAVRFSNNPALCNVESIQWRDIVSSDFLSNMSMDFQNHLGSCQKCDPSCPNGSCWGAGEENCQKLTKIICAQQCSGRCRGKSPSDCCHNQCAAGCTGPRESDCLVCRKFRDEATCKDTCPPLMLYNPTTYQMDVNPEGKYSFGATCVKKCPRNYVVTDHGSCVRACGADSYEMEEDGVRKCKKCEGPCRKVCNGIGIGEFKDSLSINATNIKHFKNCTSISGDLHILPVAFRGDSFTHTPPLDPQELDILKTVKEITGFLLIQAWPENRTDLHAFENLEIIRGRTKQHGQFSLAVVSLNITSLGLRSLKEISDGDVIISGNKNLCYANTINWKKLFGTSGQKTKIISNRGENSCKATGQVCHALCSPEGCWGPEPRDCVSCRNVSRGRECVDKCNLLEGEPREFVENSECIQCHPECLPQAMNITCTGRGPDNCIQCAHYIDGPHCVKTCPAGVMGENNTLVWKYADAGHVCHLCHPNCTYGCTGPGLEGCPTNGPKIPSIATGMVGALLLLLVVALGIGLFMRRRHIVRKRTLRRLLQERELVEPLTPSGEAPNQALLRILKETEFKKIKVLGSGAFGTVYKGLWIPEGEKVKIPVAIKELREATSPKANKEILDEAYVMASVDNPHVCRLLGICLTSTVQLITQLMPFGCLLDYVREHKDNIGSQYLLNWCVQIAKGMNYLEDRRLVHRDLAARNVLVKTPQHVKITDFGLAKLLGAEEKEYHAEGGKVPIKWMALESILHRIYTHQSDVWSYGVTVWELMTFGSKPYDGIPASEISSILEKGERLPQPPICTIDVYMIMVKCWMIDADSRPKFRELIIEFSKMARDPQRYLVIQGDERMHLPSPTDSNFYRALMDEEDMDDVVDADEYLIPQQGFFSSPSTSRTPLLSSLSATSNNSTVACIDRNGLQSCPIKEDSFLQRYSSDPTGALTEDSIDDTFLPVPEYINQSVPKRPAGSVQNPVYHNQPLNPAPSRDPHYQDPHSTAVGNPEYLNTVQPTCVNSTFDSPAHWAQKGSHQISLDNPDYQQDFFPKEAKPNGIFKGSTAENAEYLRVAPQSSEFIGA
Platelet-derived growth factor receptor alpha (Homo sapiens), sequence (P16234 whole entry): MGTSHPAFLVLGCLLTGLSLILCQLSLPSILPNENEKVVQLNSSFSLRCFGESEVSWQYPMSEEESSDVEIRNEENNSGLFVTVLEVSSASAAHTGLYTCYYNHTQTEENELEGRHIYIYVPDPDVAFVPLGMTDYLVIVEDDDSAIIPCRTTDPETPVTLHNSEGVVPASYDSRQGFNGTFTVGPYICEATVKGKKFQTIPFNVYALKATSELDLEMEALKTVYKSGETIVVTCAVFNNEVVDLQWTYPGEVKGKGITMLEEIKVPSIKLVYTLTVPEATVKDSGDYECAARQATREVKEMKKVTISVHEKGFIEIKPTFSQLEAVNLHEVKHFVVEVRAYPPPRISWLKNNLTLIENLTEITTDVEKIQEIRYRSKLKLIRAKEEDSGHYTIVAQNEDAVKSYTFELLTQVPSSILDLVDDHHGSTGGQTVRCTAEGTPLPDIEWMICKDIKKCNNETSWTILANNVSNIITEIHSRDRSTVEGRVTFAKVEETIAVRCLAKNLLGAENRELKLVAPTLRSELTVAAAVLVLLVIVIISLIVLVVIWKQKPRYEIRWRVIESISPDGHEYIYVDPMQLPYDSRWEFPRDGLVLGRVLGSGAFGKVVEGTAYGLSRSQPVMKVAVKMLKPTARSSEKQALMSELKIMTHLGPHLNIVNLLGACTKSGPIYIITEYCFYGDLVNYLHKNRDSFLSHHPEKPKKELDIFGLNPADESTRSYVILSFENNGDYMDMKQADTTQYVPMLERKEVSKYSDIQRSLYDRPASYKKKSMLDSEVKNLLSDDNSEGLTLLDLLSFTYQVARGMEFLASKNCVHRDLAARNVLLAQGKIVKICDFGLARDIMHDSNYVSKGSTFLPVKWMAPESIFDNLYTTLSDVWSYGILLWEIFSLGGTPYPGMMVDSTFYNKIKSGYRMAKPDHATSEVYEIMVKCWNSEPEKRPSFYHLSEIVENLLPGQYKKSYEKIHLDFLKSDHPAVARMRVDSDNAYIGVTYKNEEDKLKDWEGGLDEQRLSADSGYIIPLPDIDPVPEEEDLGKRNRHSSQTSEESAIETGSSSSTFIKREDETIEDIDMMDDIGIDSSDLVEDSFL
Transforming growth factor beta-1 proprotein (Homo sapiens), sequence (P01137 279-390 limits assumed): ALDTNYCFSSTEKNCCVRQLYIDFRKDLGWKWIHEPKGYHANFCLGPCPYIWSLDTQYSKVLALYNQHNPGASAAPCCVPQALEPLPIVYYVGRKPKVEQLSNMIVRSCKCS
Induced myeloid leukemia cell differentiation protein Mcl-1 (Homo sapiens), sequence (Q07820 whole entry): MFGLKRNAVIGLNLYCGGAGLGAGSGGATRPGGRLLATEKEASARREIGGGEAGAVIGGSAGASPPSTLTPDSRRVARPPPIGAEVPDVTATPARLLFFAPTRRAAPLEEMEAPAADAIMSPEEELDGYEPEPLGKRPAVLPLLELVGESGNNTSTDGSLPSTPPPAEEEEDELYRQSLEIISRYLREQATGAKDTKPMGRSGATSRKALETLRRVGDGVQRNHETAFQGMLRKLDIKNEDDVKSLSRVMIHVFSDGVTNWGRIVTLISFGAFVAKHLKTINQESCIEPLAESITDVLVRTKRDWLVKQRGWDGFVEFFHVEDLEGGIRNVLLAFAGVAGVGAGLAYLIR

`CCN(CC)CCO/N=C(\c1ccc(SC)cc1)c1cccc2ccccc12.O=C(O)C(=O)O` gave a negative logarithm of the IC50 (pIC50) in [1] of 4.30. Besides, the Activity in [2] worked out at 50%; in data set [3], 13.98%; in data set [4] it was 80.13%; in [5] it was 0.99%; in data set [6], 3.65%; in data set [7], 8.5%. Besides, the Activity in [8] stood at 0.9%; in data set [9], 0.8%. Besides, the selectivity ratio in data set [10] came out at 16.6.

`CCN(CC)CCO/N=C(\c1ccc(SC)cc1)c1cccc2ccccc12`: the inhibition entry in [11], in [12], in data set [13], in data set [14], in data set [15] and in [16] was “inactive” in each case. Besides, in [27], the inhibition result is “inactive”. Besides, the outcome in [17], in data set [19], in [20], in data set [22], in data set [23] and in data set [24] was Active. For the same compound, the outcome in [25] was Active. Further, the inhibition entry in data set [18], in data set [26] and in [28] was “Active” each time. The result in [21] was inactive.

The values are drawn from ChEMBL document CHEMBL3352791, “Thioaryl naphthylmethanone oxime ether analogs as novel anticancer agents” (J Med Chem, 2014).
